Test results from PMC5710144 (Genes & Development, 2017).

Assays:
[1] = test system: BRWD2/PHIP CRL4 interaction; assay: MS of Flag-BRWD2/PHIP purifications after inhibitor treatment; type: cell-based; settings: MLN4924 1 µM, 5 h
In short: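 Flag-BRWD2/PHIP was purified from MNase-digested chromatin of HEK293 TRex cells expressing Flag-BRWD2/PHIP, with parental HEK293 TRex cells as the control. MLN4924 (1 µM) was added 5 h before harvest where indicated. Immunoprecipitated complexes were prepared for MS and analysed by MS.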

[2] = test system: CUL4A / DDB1 association with BRWD2/PHIP; type: cell-based; settings: MLN4924 1 µM
In short: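 In HEK293 TRex cells expressing Flag-BRWD2/PHIP, MLN4924 (1 µM) was added 5 h before harvest. Flag purifications were made from MNase-digested chromatin. Inputs and immunoprecipitates were probed by immunoblot with antibodies to CUL4A, DDB1 and Flag-M2.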

BRWD2/PHIP association with Nedd8-binding protein UBXD7 (UBXN7) [1]: disrupts BRWD2/PHIP association
interaction with chromatin remodelers and histone-binding proteins (CHD4, PHF6, FACT) [1]: not altered
Structure (SMILES): NS(=O)(=O)OC[C@@H]1C[C@@H](n2ccc3c(N[C@H]4CCc5ccccc54)ncnc32)C[C@@H]1O [MLN4924]
BRWD2/PHIP association with CSN complex [1]: disrupts BRWD2/PHIP association
BRWD2/PHIP association with CUL4A and DDB1 ([2]; 5 h): still occurs
CUL4A level / CUL4A interaction with BRWD2/PHIP ([2]; 5 h): slightly reduced
Nedd8 attachment to CUL4 ([2]; added 5 h prior to harvesting, HEK293): blocks Nedd8 attachment to CUL4
